# Data from ChEMBL document CHEMBL1629663, “Postantibiotic effects of telavancin against 16 gram-positive organisms” (Antimicrob Agents Chemother, 2009).
# Tests used:
# [1] = system: Staphylococcus aureus; test: Antimicrobial activity against vancomycin-susceptible-, methicillin-resistant Staphylococcus aureus 1307 by microdilution method; format: functional
# [2] = system: Streptococcus pyogenes; test: Antimicrobial activity against Streptococcus pyogenes HMC 414 assessed as time required to induce post antibiotic sub-MIC effect at 0.2 times MIC pre-exposed to Telavancin for 2 hrs by plate counting method; format: functional; details: in the assay text read “for 1 hr” for “for 2 hrs”
# Summary of the method: (§1)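 Mueller-Hinton broth cultures of about 5 × 10^6 CFU/ml were pre-exposed to telavancin at 10× MIC for 1 h at 35°C, then diluted 1:1,000. Telavancin was re-added to final 0.2, 0.3 or 0.4× MIC, alongside a drug-free tube. Viable counts were taken before exposure, after dilution, then every 2 h until McFarland no. 1 turbidity. Duration comes from log10 CFU/ml-versus-time plots; two separate experiments with fresh inocula.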
# [3] = system: Staphylococcus aureus; test: Antimicrobial activity against vancomycin-susceptible-, methicillin-resistant Staphylococcus aureus 1130 assessed as time required to induce post antibiotic sub-MIC effect at 0.2 times MIC pre-exposed to Telavancin for […] by plate counting method; format: functional
# Summary of the method: (§2)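 After 1 h preexposure to 10× MIC at 35°C and 1:1,000 dilution, cultures were split, and drug was re-added to final 0.2, 0.3 or 0.4× MIC, with a drug-free tube. Viable counts were taken every 2 h until McFarland 1 turbidity. Duration was derived from log10 CFU/ml versus time curves. Two experiments were run, each with a new inoculum.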
# [4] = system: Staphylococcus aureus; test: Antimicrobial activity against vancomycin-intermediate-, methicillin-resistant Staphylococcus aureus 1984 assessed as time required to induce sub-MIC effect at 0.4 times MIC […] by plate counting method; format: functional
# Summary of the method: (§3)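 SME, viable plate count method: no prior drug exposure. About 5 × 10^6 CFU/ml in Mueller-Hinton broth at 35°C received 0.2, 0.3 or 0.4× MIC, alongside a drug-free tube. Counts were taken at the start, then every 2 h until McFarland no. 1 turbidity, as log10 CFU/ml against time. Two separate experiments, each with a new inoculum.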
# [5] = system: Staphylococcus aureus; test: Antimicrobial activity against vancomycin-intermediate-, methicillin-resistant Staphylococcus aureus 770 by microdilution method; format: functional
# [6] = system: Staphylococcus aureus; test: Antimicrobial activity against heterogenous vancomycin-intermediate-, methicillin-resistant Staphylococcus aureus 873 assessed as post-antibiotic effect at 10 times MIC pre-exposed to Telavancin for 1 hr by plate counting method; format: functional
# Summary of the method: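 Viable plate count method in Mueller-Hinton broth. Direct colony suspension inoculum of about 5 × 10^6 CFU/ml was exposed to 10× MIC for 1 h at 35°C in a shaking water bath, then diluted 1:1,000 to remove drug. Counts were taken before exposure, at 0 h, then every 2 h until McFarland no. 1 turbidity. PAE = T − C, the time to a 1 log10 rise versus an unexposed growth control.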
# [7] = system: Enterococcus faecium; test: Antimicrobial activity against Enterococcus faecium HMC 588 assessed as time required to induce post antibiotic sub-MIC effect at 0.4 times MIC […] by plate counting method; format: functional; summary of the method: as §1
# [8] = system: Enterococcus faecalis; test: Antimicrobial activity against Enterococcus faecalis HMC 571 assessed as time required to induce post antibiotic sub-MIC effect at 0.2 times MIC pre-exposed to Telavancin […] by plate counting method; format: functional; summary of the method: as §1
# [9] = Elimination half life in healthy human at 5 mg/kg, iv; format: ADME, organism-based; set-up: dose 5 mg/kg, route intravenous; details: in vivo, read-out: beta t1/2
# [10] = system: Streptococcus pyogenes; test: Antimicrobial activity against Streptococcus pyogenes HMC 414 by microdilution method; format: functional
# [11] = system: Staphylococcus aureus; test: Antimicrobial activity against vancomycin-susceptible-, methicillin-resistant Staphylococcus aureus 1130 assessed as time required to induce post antibiotic sub-MIC effect at 0.3 times MIC […] by plate counting method; format: functional; summary of the method: as §2
# [12] = system: Staphylococcus aureus; test: Antimicrobial activity against heterogenous vancomycin-intermediate-, methicillin-resistant Staphylococcus aureus 618 assessed as time required to induce post antibiotic sub-MIC effect at 0.2 times MIC pre-exposed to Telavancin […] by plate counting method; format: functional
# Summary of the method: (§4)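 PAE was first induced with 10× MIC for 1 h at 35°C (inoculum about 5 × 10^6 CFU/ml, Mueller-Hinton broth) and ended by 1:1,000 dilution. Cultures were then split and given 0.2, 0.3 or 0.4× MIC, with one tube left without drug. Viable counts were taken before exposure, after dilution, then every 2 h until McFarland no. 1 turbidity. Two separate experiments, each with a new inoculum.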
# [13] = system: Staphylococcus aureus; test: Antimicrobial activity against heterogenous vancomycin-intermediate-, methicillin-resistant Staphylococcus aureus 618 assessed as time required to induce sub-MIC effect at 0.4 times MIC […] by plate counting method; format: functional; summary of the method: as §3
# [14] = system: Staphylococcus aureus; test: Antimicrobial activity against heterogenous vancomycin-intermediate-, methicillin-resistant Staphylococcus aureus 873 assessed as time required to induce post antibiotic sub-MIC effect at 0.2 times MIC pre-exposed to Telavancin […] by plate counting method; format: functional; summary of the method: as §4
# [15] = system: Staphylococcus aureus; test: Antimicrobial activity against vancomycin-susceptible-, methicillin-resistant Staphylococcus aureus 1307 assessed as post-antibiotic effect at 10 times MIC pre-exposed to Telavancin for 1 hr by plate counting method; format: functional
# Summary of the method: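 Direct colony suspensions (~5 × 10^6 CFU/ml) were exposed to 10× MIC for 1 h at 35°C with shaking in Mueller-Hinton broth, then diluted 1:1,000 to remove drug. Viable plate counts were taken before exposure, at 0 h, then every 2 h until turbidity reached McFarland 1. PAE = T − C, the time for counts to rise 1 log10 versus the unexposed control. Two separate experiments were run.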
# [16] = system: Enterococcus faecalis; test: Antimicrobial activity against Enterococcus faecalis ATCC 29212 assessed as time required to induce sub-MIC effect at 0.3 times MIC exposed for 2 hrs by plate counting method; format: functional
# Summary of the method: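 Unexposed Mueller-Hinton broth cultures (about 5 × 10^6 CFU/ml, 35°C) were handled as in the PA-SME set but without the 10× MIC pre-exposure. They were diluted 1:1,000, then given telavancin at final 0.2, 0.3 or 0.4× MIC, with a drug-free control. Viable counts were taken every 2 h until McFarland no. 1 turbidity. Effect duration comes from log10 CFU/ml-time plots; two separate experiments with new inocula.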
# [17] = system: Enterococcus faecalis; test: Antimicrobial activity against Enterococcus faecalis ATCC 29212 assessed as post-antibiotic effect at 10 times MIC pre-exposed to Telavancin for 1 hr by plate counting method; format: functional
# Summary of the method: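 Organisms were suspended in Mueller-Hinton broth from overnight blood agar colonies at about 5 × 10^6 CFU/ml. Cultures were exposed to telavancin at 10× MIC for 1 h at 35°C in a shaking water bath, then diluted 1:1,000 to remove the drug, with an untreated growth control. Viable counts were taken before exposure, at 0 h, then every 2 h until McFarland no. 1 turbidity. PAE = T − C, the time to a 1 log10 rise. Two experiments.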
# [18] = system: Staphylococcus aureus; test: Antimicrobial activity against vancomycin-intermediate-, methicillin-resistant Staphylococcus aureus 1287 assessed as time required to induce sub-MIC effect at 0.2 times MIC […] by plate counting method; format: functional; summary of the method: as §3
# [19] = system: Staphylococcus aureus; test: Antimicrobial activity against vancomycin-intermediate-, methicillin-resistant Staphylococcus aureus 770 assessed as time required to induce sub-MIC effect at 0.2 times MIC […] by plate counting method; format: functional; summary of the method: as §3
# [20] = system: Staphylococcus aureus; test: Antimicrobial activity against vancomycin-intermediate-, methicillin-resistant Staphylococcus aureus 770 assessed as time required to induce post antibiotic sub-MIC effect at 0.4 times MIC […] by plate counting method; format: functional; summary of the method: as §4
# [21] = system: Staphylococcus aureus; test: Antimicrobial activity against vancomycin-susceptible-, methicillin-resistant Staphylococcus aureus 1130 by microdilution method; format: functional
smiles,measurement,setting,value
CCCCCCCCCCNCCN[C@@]1(C)C[C@H](O[C@H]2[C@H](Oc3c4cc5cc3Oc3ccc(cc3Cl)[C@@H](O)[C@@H](NC(=O)[C@@H](CC(C)C)NC)C(=O)N[C@@H](CC(N)=O)C(=O)N[C@H]5C(=O)N[C@H]3C(=O)N[C@H](C(=O)N[C@H](C(=O)O)c5cc(O)c(CNCP(=O)(O)O)c(O)c5-c5cc3ccc5O)[C@H](O)c3ccc(c(Cl)c3)O4)O[C@H](CO)[C@@H](O)[C@@H]2O)O[C@@H](C)[C@H]1O [TELAVANCIN],MIC,[1],0.12 µg/mL
same,PAE,[2],8.7 h
same,PAE,[3],5.4 h
same,PAE,[4],10 h
same,MIC,[5],0.25 µg/mL
same,PAE,[6],1.2 h
same,PAE,[7],> 10 h
same,PAE,[8],3.9 h
same,half-life,[9],> 7 h
same,MIC,[10],0.06 µg/mL
same,PAE,[11],10 h
same,PAE,[12],5.7 h
same,PAE,[13],2.3 h
same,PAE,[14],3.6 h
same,PAE,[15],1.1 h
same,PAE,[16],2 h
same,PAE,[17],0.3 h
same,PAE,[18],0 h
same,PAE,[19],0.7 h
same,PAE,[20],9.6 h
same,MIC,[21],0.12 µg/mL
